Measurements as given in ChEMBL document CHEMBL1121927, “Adriamycin analogues. Novel anomeric ribofuranoside analogues of daunorubicin” (1982).

Columns and labels:
[1] = tested on: CCRF-CEM; test: Inhibitory activity of compound against CCRF-CEM cells,a lymphoblastic leukemic of human origin propagated in suspension culture.; type: functional; conditions: read-out: ID50 (the source's name)
[2] = tested on: Nucleic Acid; test: Compound was tested for the extent of DNA binding in calf thymus at pH 7 TRIS buffer.; type: nucleic-acid assay; conditions: Bos taurus
How it was run: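 Spectral shift method with calf thymus DNA in Tris buffer, pH 7.0, at a drug/DNA molar ratio of 0.1. Binding extent is taken as the ratio of the absorbance of the drug–DNA mixture to that of drug alone at 480 nm.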

[3] = tested on: L1210; test: Increase in life span of treated animals relative to untreated controls expressed in murine L1210 leukemia at a dose of 50.6 mg/kg x4 after ip injection.; type: functional; conditions: Mus musculus, route intraperitoneal
How it was run: (§1)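 Mice implanted ip with 10⁵ L1210 leukemia cells on day 0. Treatment given ip once daily on days 1-4. Read-out is % ILS, the increase in life span of treated animals relative to untreated controls.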

[4] = tested on: L1210; test: Increase in life span of treated animals relative to untreated controls expressed in murine L1210 leukemia at a dose of 70 mg/kg x4 after ip injection.; type: functional; conditions: Mus musculus, route intraperitoneal; how it was run: as §1
[5] = tested on: L1210; test: Increase in life span of treated animals relative to untreated controls expressed in murine L1210 leukemia at a dose of 90 mg/kg x4 after ip injection.; type: functional; conditions: Mus musculus, route intraperitoneal; how it was run: as §1
[6] = tested on: L1210; test: Increase in life span of treated animals relative to untreated controls expressed in murine L1210 leukemia at a dose of 45 mg/kg x4 after ip injection.; type: functional; conditions: Mus musculus, route intraperitoneal; how it was run: as §1
[7] = tested on: L1210; test: Increase in life span of treated animals relative to untreated controls expressed in murine L1210 leukemia at a dose of 4 mg/kg x4 after ip injection.; type: functional; conditions: Mus musculus, route intraperitoneal; how it was run: as §1
[8] = tested on: L1210; test: Increase in life span of treated animals relative to untreated controls expressed in murine L1210 leukemia at a dose of 15 mg/kg x4 after ip injection.; type: functional; conditions: Mus musculus, route intraperitoneal; how it was run: as §1
[9] = tested on: L1210; test: Increase in life span of treated animals relative to untreated controls expressed in murine L1210 leukemia at a dose of 50 mg/kg x4 after ip injection; curative; type: functional, organism-based; set-up: dose 50 mg/kg; conditions: Mus musculus

| SMILES | IC50 [1] | Extent of DNA binding [2] | also measured |
| --- | --- | --- | --- |
| COc1cccc2c1C(=O)c1c(O)c3c(c(O)c1C2=O)C[C@@](O)(C(C)=O)C[C@@H]3O[C@@H]1O[C@H](C)[C@@H](N)[C@H]1O | 0.21 µM | 0.86 | ILS at 50.6 mg/kg [3]: 55% |
| COc1cccc2c1C(=O)c1c(O)c3c(c(O)c1C2=O)C[C@@](O)(C(C)=O)C[C@@H]3O[C@@H]1O[C@H](C)[C@@H](NC(=O)C(F)(F)F)[C@H]1O | 1.08 µM |  | ILS at 70 mg/kg [4]: 66% |
| COc1cccc2c1C(=O)c1c(O)c3c(c(O)c1C2=O)C[C@@](O)(C(C)=O)C[C@@H]3O[C@@H]1O[C@H](CO)[C@@H](O)[C@H](O)[C@H]1N | 3.04 µM | 0.82 | ILS at 90 mg/kg [5]: 60% |
| COc1cccc2c1C(=O)c1c(O)c3c(c(O)c1C2=O)C[C@@](O)(C(C)=O)C[C@@H]3O[C@H]1O[C@H](C)[C@@H](NC(=O)C(F)(F)F)[C@H]1O | 0.89 µM |  | ILS at 45 mg/kg [6]: 55% |
| COc1cccc2c1C(=O)c1c(O)c3c(c(O)c1C2=O)C[C@@](O)(C(=O)CO)C[C@@H]3O[C@H]1C[C@H](N)[C@H](O)[C@H](C)O1 [DOXORUBICIN] | 0.066 µM | 0.62 | ILS at 4 mg/kg [7]: 66% |
| COc1cccc2c1C(=O)c1c(O)c3c(c(O)c1C2=O)C[C@@](O)(C(C)=O)C[C@@H]3O[C@H]1O[C@H](C)[C@@H](N)[C@H]1O | 0.28 µM | 0.8 | ILS at 15 mg/kg [8]: 22% |
| CCCCC(=O)OCC(=O)[C@]1(O)Cc2c(O)c3c(c(O)c2[C@@H](OC2CC(NC(=O)C(F)(F)F)C(O)C(C)O2)C1)C(=O)c1c(OC)cccc1C3=O (some centres undefined) | 0.24 µM | 0.96 | ILS [9]: Curative |
